Experimental data taken from ChEMBL document CHEMBL1149648, “Norcantharimides, synthesis and anticancer activity: Synthesis of new norcantharidin analogues and their anticancer evaluation” (2007).

Tests used:
Assay type in all cases: functional
A-431 = assay: Cytotoxicity against human A431 cells at 100 uM after 72 hrs by MTT assay; details: A-431, 72 h
Method in brief: (§1)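 Log-phase cells in DMEM with 10% FBS (37 °C, 5% CO2) were plated in duplicate at 2500–4000 cells/well. Agent was added 24 h later at a fixed final concentration of 100 µM and left for 72 h continuous exposure. Read-out was MTT absorbance at 540 nm, expressed as percent growth inhibition, where 100% means total growth inhibition.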

[1] = Cytotoxicity against human BE2C cells at 100 uM after 72 hrs by MTT assay; details: BE(2)-C; method in brief: as §1
HT-29 = assay: Cytotoxicity against human HT29 cells at 100 uM after 72 hrs by MTT assay; details: HT-29, 72 h; method in brief: as §1
[2] = Cytotoxicity against human SJG2 cells at 100 uM after 72 hrs by MTT assay; details: SJ-G2, 72 h; method in brief: as §1
MCF7 = assay: Cytotoxicity against human MCF7 cells at 100 uM after 72 hrs by MTT assay; details: MCF7, 72 h; method in brief: as §1
DU-145 = assay: Cytotoxicity against human DU145 cells at 100 uM after 72 hrs by MTT assay; details: DU-145, 72 h; method in brief: as §1
A2780 = assay: Cytotoxicity against human A2780 cells at 100 uM after 72 hrs by MTT assay; details: A2780, 72 h; method in brief: as §1
NCI-H460 = assay: Cytotoxicity against human H460 cells at 100 uM after 72 hrs by MTT assay; details: NCI-H460, 72 h; method in brief: as §1
SW480 = assay: Cytotoxicity against human SW480 cells at 100 uM after 72 hrs by MTT assay; details: SW480, 72 h; method in brief: as §1

Compound | inhibition at 100 µM (A-431) | inhibition at 100 µM [1] | inhibition at 100 µM (HT-29) | inhibition at 100 µM [2] | inhibition at 100 µM (MCF7) | inhibition at 100 µM (DU-145) | inhibition at 100 µM (A2780) | inhibition at 100 µM (NCI-H460) | inhibition at 100 µM (SW480) | GI50 (A-431) | GI50 [1] | GI50 (HT-29) | GI50 [2] | GI50 (MCF7) | GI50 (DU-145) | GI50 (A2780) | GI50 (NCI-H460) | GI50 (SW480)
O=C1[C@@H]2[C@H](C(=O)N1CCCCCCO)[C@@H]1CC[C@H]2O1 | 6% | 22% | 21% | 12% | 51% | < 10% | 18% | 14% | 16% | – | – | – | – | – | – | – | – | –
CC(CO)N1C(=O)[C@@H]2[C@H](C1=O)[C@@H]1CC[C@H]2O1 (stereo partly drawn) | < 10% | < 10% | < 10% | < 10% | < 10% | < 10% | < 10% | < 10% | < 10% | – | – | – | – | – | – | – | – | –
CCC(CO)N1C(=O)[C@@H]2[C@H](C1=O)[C@@H]1CC[C@H]2O1 (stereo partly drawn) | < 10% | < 10% | < 10% | < 10% | < 10% | < 10% | < 10% | < 10% | < 10% | – | – | – | – | – | – | – | – | –
O=C1[C@@H]2[C@H](C(=O)N1CCN1CCOCC1)[C@@H]1CC[C@H]2O1 | < 10% | < 10% | < 10% | < 10% | < 10% | < 10% | < 10% | < 10% | < 10% | – | – | – | – | – | – | – | – | –
O=C1[C@@H]2[C@H](C(=O)N1CCCN1CCOCC1)[C@@H]1CC[C@H]2O1 | < 10% | < 10% | < 10% | < 10% | < 10% | < 10% | < 10% | < 10% | < 10% | – | – | – | – | – | – | – | – | –
O=C1[C@@H]2[C@H](C(=O)N1c1ccc([N+](=O)[O-])cc1)[C@@H]1CC[C@H]2O1 | 13% | 45% | 60% | 23% | > 100% | 13% | 53% | 37% | 44% | – | – | – | – | – | – | – | – | –
O=C(O)c1ccc(N2C(=O)[C@@H]3[C@H](C2=O)[C@@H]2CC[C@H]3O2)cc1 | < 10% | < 10% | < 10% | < 10% | < 10% | < 10% | < 10% | < 10% | < 10% | – | – | – | – | – | – | – | – | –
O=C1[C@@H]2[C@H](C(=O)N1CCCN1C(=O)[C@@H]3[C@H](C1=O)[C@@H]1CC[C@H]3O1)[C@@H]1CC[C@H]2O1 | 10% | 10% | 10% | 10% | 52% | 13% | 31% | 18% | 16% | – | – | – | – | – | – | – | – | –
CCCCCCCCCCCCN1C(=O)[C@@H]2[C@H](C1=O)[C@@H]1CC[C@H]2O1 | 35% | 40% | 25% | 58% | 52% | 66% | 40% | 53% | 55% | – | – | – | – | – | – | – | – | –
CCCCCCCCCCCCCCN1C(=O)[C@@H]2[C@H](C1=O)[C@@H]1CC[C@H]2O1 | – | – | – | – | – | – | – | – | – | 47 µM | 50 µM | 19 µM | 49 µM | 43 µM | 73 µM | 35 µM | 66 µM | 52 µM
C=CCCN1C(=O)[C@@H]2[C@H](C1=O)[C@@H]1CC[C@H]2O1 | < 10% | < 10% | < 10% | < 10% | < 10% | < 10% | < 10% | < 10% | < 10% | – | – | – | – | – | – | – | – | –
COC(CO)CN1C(=O)[C@@H]2[C@H](C1=O)[C@@H]1CC[C@H]2O1 (stereo partly drawn) | < 10% | < 10% | 12% | < 10% | 33% | < 10% | < 10% | < 10% | < 10% | – | – | – | – | – | – | – | – | –
